Test results reported in ChEMBL document CHEMBL1140782, “Nitrogen-appended N-alkylsulfonamides as inhibitors of gamma-secretase” (Bioorg Med Chem Lett, 2008).

Legend:
[1] = molecular target: Gamma-secretase; assay: Inhibition of human gamma secretase in H4 cells assessed as reduction of amyloid beta-40 levels; assay type: cell-based
Summary of the method: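 Cells were plated in 96 wells and allowed to attach. Medium was then replaced with Ultraculture containing compound at a final 1% DMSO, and cells were incubated overnight. Aβ40 in the conditioned medium was measured by sandwich ELISA, using a C-terminal Aβ40-specific monoclonal capture antibody and an HRP-labelled N-terminal Aβ monoclonal antibody for detection.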

[2] = system: Mus musculus; assay: Reduction of amyloid beta levels in Tg2576 beta-APP-Swedish transgenic mouse at 200 umol/kg, po after 3 hrs; assay type: functional; parameters: scale not given: the % may be the effect or the level left
Summary of the method: (§1)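 Tg2576 βAPP-Swedish transgenic mice received a single oral dose of 200 µmol/kg. At 3 h after dosing, brain Aβ was measured as percent reduction, and compound concentrations were measured in plasma and brain in nM, reported as mean ± deviation.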

[3] = system: Brain; assay: Drug level in Tg2576 beta-APP-Swedish transgenic mouse brain at 200 umol/kg, po; assay type: ADME, organism-based; details: in vivo, read-out: Drug uptake; summary of the method: as §1
[4] = system: Plasma; assay: Drug level in Tg2576 beta-APP-Swedish transgenic mouse plasma at 200 umol/kg, po; assay type: ADME, organism-based; details: in vivo; summary of the method: as §1
[5] = system: Mus musculus; assay: Reduction of amyloid beta levels in Tg2576 beta-APP-Swedish transgenic mouse at 500 umol/kg, po after 3 hrs; assay type: functional; parameters: scale not given: the % may be the effect or the level left

IC50 [1] [nM]	Structure (SMILES)	further results
1.2	C[C@H](CCCn1ncnn1)N(c1cc(Cl)ccc1CO)S(=O)(=O)c1ccc(Cl)cc1	–
1.6	C[C@H](CCCNC(=O)[C@H](O)c1ccccc1)N(c1cc(Cl)ccc1CO)S(=O)(=O)c1ccc(Cl)cc1	–
262	CNCCC[C@@H](C)N(c1cc(Cl)ccc1CO)S(=O)(=O)c1ccc(Cl)cc1	–
6.9	COCC(=O)NCCC[C@@H](C)N(c1cc(Cl)ccc1CO)S(=O)(=O)c1ccc(Cl)cc1	–
288	C[C@H](CCCN)N(c1cc(Cl)ccc1CO)S(=O)(=O)c1ccc(Cl)cc1	–
0.53	C[C@H](CCCn1nnnc1N(C)C)N(c1cc(Cl)ccc1CO)S(=O)(=O)c1ccc(Cl)cc1	–
0.32	C[C@H](CCCN(C)S(C)(=O)=O)N(c1cc(Cl)ccc1CO)S(=O)(=O)c1ccc(Cl)cc1	Activity [2]: 27%; concentration [3]: 0.759 µM; concentration [4]: 12.3 µM
26	C[C@H](CCCNC(=O)Cc1ccccc1)N(c1cc(Cl)ccc1CO)S(=O)(=O)c1ccc(Cl)cc1	–
5.1	C[C@H](CCCNC=O)N(c1cc(Cl)ccc1CO)S(=O)(=O)c1ccc(Cl)cc1	–
61	C[C@H](CCCn1nnc(-c2ccccc2)n1)N(c1cc(Cl)ccc1CO)S(=O)(=O)c1ccc(Cl)cc1	–
7.4	C[C@H](CCCNS(=O)(=O)c1ccccc1)N(c1cc(Cl)ccc1CO)S(=O)(=O)c1ccc(Cl)cc1	–
84	C[C@H](CCCN1CCc2ccccc2C1)N(c1cc(Cl)ccc1CO)S(=O)(=O)c1ccc(Cl)cc1	–
15	C[C@H](CCCNC(=O)c1ccccc1)N(c1cc(Cl)ccc1CO)S(=O)(=O)c1ccc(Cl)cc1	–
5	CCC[C@@H](C)N(c1cc(Cl)ccc1CO)S(=O)(=O)c1ccc(Cl)cc1	Activity [5]: 25%
14	CC(C)C(=O)NCCC[C@@H](C)N(c1cc(Cl)ccc1CO)S(=O)(=O)c1ccc(Cl)cc1	–
50	C[C@H](CCCN1CCCCC1)N(c1cc(Cl)ccc1CO)S(=O)(=O)c1ccc(Cl)cc1	–

Second part, the compound before the results:

Structure (SMILES)	IC50 [1] [nM]	further results
C[C@H](CCCn1nnc(N(C)C)n1)N(c1cc(Cl)ccc1CO)S(=O)(=O)c1ccc(Cl)cc1	5.6	–
C=C(Cl)CN(c1cc(Cl)ccc1CO)S(=O)(=O)c1ccc(C)cc1	850	–
C[C@H](CCCN1CCOCC1)N(c1cc(Cl)ccc1CO)S(=O)(=O)c1ccc(Cl)cc1	3.1	–
C[C@H](CCCn1nccn1)N(c1cc(Cl)ccc1CO)S(=O)(=O)c1ccc(Cl)cc1	12	–
C[C@H](CCCNS(C)(=O)=O)N(c1cc(Cl)ccc1CO)S(=O)(=O)c1ccc(Cl)cc1	0.23	–
C[C@H](CCCN(C)C)N(c1cc(Cl)ccc1CO)S(=O)(=O)c1ccc(Cl)cc1	6.5	–
C[C@H](CCCn1nnnc1-c1ccccc1)N(c1cc(Cl)ccc1CO)S(=O)(=O)c1ccc(Cl)cc1	15	–
C[C@H](CCCN1CCN(C)CC1)N(c1cc(Cl)ccc1CO)S(=O)(=O)c1ccc(Cl)cc1	29	–
C[C@H](CCCNC(=O)CO)N(c1cc(Cl)ccc1CO)S(=O)(=O)c1ccc(Cl)cc1	8.1	–
C[C@H](CCCNC1CCCO1)N(c1cc(Cl)ccc1CO)S(=O)(=O)c1ccc(Cl)cc1 (stereo partly specified)	29	–
C[C@H](CCCNc1ccccc1)N(c1cc(Cl)ccc1CO)S(=O)(=O)c1ccc(Cl)cc1	36	–
Cc1nnn(CCC[C@@H](C)N(c2cc(Cl)ccc2CO)S(=O)(=O)c2ccc(Cl)cc2)n1	6.1	–
Cc1nnnn1CCC[C@@H](C)N(c1cc(Cl)ccc1CO)S(=O)(=O)c1ccc(Cl)cc1	0.75	–
C[C@H](CCCn1cccn1)N(c1cc(Cl)ccc1CO)S(=O)(=O)c1ccc(Cl)cc1	18	–
CCC(=O)NCCC[C@@H](C)N(c1cc(Cl)ccc1CO)S(=O)(=O)c1ccc(Cl)cc1	13	–
C[C@H](CCCn1cncn1)N(c1cc(Cl)ccc1CO)S(=O)(=O)c1ccc(Cl)cc1	4.8	–
C[C@H](CCCN1CCCS1(=O)=O)N(c1cc(Cl)ccc1CO)S(=O)(=O)c1ccc(Cl)cc1	1.1	–
CC(=O)NCCC[C@@H](C)N(c1cc(Cl)ccc1CO)S(=O)(=O)c1ccc(Cl)cc1	7.3	–
C[C@H](CCCNC(=O)[C@@H](O)c1ccccc1)N(c1cc(Cl)ccc1CO)S(=O)(=O)c1ccc(Cl)cc1	2.9	–
C[C@H](CCCn1ccnc1)N(c1cc(Cl)ccc1CO)S(=O)(=O)c1ccc(Cl)cc1	11	–
C[C@H](CCCn1cnnn1)N(c1cc(Cl)ccc1CO)S(=O)(=O)c1ccc(Cl)cc1	0.51	Activity [2]: 41%; concentration [3]: 1.16 µM; concentration [4]: 5.47 µM
C[C@H](CCCn1ccnn1)N(c1cc(Cl)ccc1CO)S(=O)(=O)c1ccc(Cl)cc1	0.9	–
C[C@H](CCCNC(=O)CCc1ccccc1)N(c1cc(Cl)ccc1CO)S(=O)(=O)c1ccc(Cl)cc1	72	–
